Assay results published in ChEMBL document CHEMBL4680079, “Discovery of a Quinoline-4-carboxamide Derivative with a Novel Mechanism of Action, Multistage Antimalarial Activity, and Potent in Vivo Efficacy” (J Med Chem, 2016).
Values after ≈ are worked out from the molar mass of the structure shown.

What was measured:
[1] = system: HepG2; assay: Antiproliferative activity against human HepG2 cells assessed as reduction in cell viability; assay type: cell-based
[2] = system: Plasmodium falciparum; assay: Antiplasmodial activity against chloroquine-sensitive Plasmodium falciparum 3D7 infected in human red blood cells assessed as growth inhibition by SYBR Green fluorescence assay; assay type: functional, organism-based, RBC; details: 3D7, Erythrocyte
Procedure, shortened: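 P. falciparum 3D7 grown in 5% human red cells in RPMI 1640 (pH 7.3) with 0.5% Albumax II, hypoxanthine and gentamicin at 37°C under 1% O₂/3% CO₂. Growth measured by SYBR green fluorescence (ex 485/em 528 nm), with mefloquine as assay control. EC50 calculated.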

[3] = system: Plasmodium berghei; assay: Antiplasmodial activity against Plasmodium berghei ANKA infected in NMRI mouse assessed as survival days at 3 mg/kg, po QD for 4 days; assay type: functional; details: time 4 day
[4] = system: Plasmodium berghei; assay: Antiplasmodial activity against Plasmodium berghei infected in NMRI mouse assessed as reduction in parasitemia at 3 mg/kg, po QD for 4 days; assay type: functional; set-up: scale not given: the % may be the effect or the level left; details: time 4 day
Procedure, shortened: (§1)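 Female NMRI mice (n=3 per group, randomized, not blinded) infected with GFP-transfected P. berghei ANKA. Oral dosing once daily for 4 days in 10% DMSO/40% PEG400/50% water or HPMC suspension vehicle. Parasitaemia measured by flow cytometry on blood collected 96 h after infection. Mice watched for toxicity over 4 h post-dose each day.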

[5] = Permeability of the compound at 10 uM incubated for 5 hrs by UPLC-MS/MS analysis based PAMPA method; assay type: ADME; details: read-out: permeability
Procedure, shortened: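 PAMPA run on a lipid-oil-lipid tri-layer filter at pH 7.4. Compound at 10 μM in PBS (DMSO ≤5%) in donor wells, PBS in acceptor wells, kept 5 h at room temperature. Both compartments quantified by UPLC-MS/MS. Data accepted only when recovery exceeded 70%.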

[6] = system: Plasmodium berghei; assay: Antiplasmodial activity against Plasmodium berghei ANKA infected in NMRI mouse assessed as survival days at 10 mg/kg, po QD for 4 days; assay type: functional; details: time 4 day
[7] = Kinetic aqueous solubility of the compound by laser nephelometry; assay type: physicochemical; details: read-out: Kinetic_solubility
Procedure, shortened: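 Kinetic solubility measured by laser nephelometry. DMSO serial dilutions diluted into water to give final 100–5 μg/mL at 1.0% DMSO. Read immediately, in triplicate aliquots.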

[8] = Intrinsic clearance in CD1 mouse liver microsomes at 0.5 uM in presence of NADPH incubated upto 30 mins by UPLC-MS/MS analysis; assay type: ADME, Microsome; details: 0.5 h
Procedure, shortened: (§2)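 Compound at 0.5 μM incubated with female CD1 mouse, male Sprague-Dawley rat or pooled human liver microsomes (0.5 mg/mL, 50 mM potassium phosphate, pH 7.4). Reaction started with excess NADPH. Samples taken at 0-30 min, quenched in acetonitrile, analysed by UPLC-MS/MS. Verapamil used as control, single time course.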

[9] = system: Plasmodium berghei; assay: Antiplasmodial activity against Plasmodium berghei ANKA infected in NMRI mouse assessed as reduction in parasitemia at 10 mg/kg, po QD for 4 days; assay type: functional; set-up: scale not given: the % may be the effect or the level left; details: time 4 day; procedure, shortened: as §1
[10] = system: MRC5; assay: Antiproliferative activity against human MRC5 cells assessed as reduction in cell viability after 68 hrs by resazurin dye based fluorescence assay; details: MRC5, 68 h
Procedure, shortened: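 MRC-5 fibroblasts plated overnight as monolayers, exposed to compound pre-diluted in MEM for 68 h. Resazurin then added (final 50 μM) for 3 h, fluorescence read at ex 528/em 590 nm. Signal converted to % inhibition against high- and no-inhibition controls. Plates accepted at Z' > 0.5.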

[11] = system: Plasmodium berghei; assay: Antiplasmodial activity against Plasmodium berghei ANKA infected in NMRI mouse assessed as reduction in parasitemia at 30 mg/kg, po QD for 4 days; assay type: functional; set-up: scale not given: the % may be the effect or the level left; details: time 4 day; procedure, shortened: as §1
[12] = Half-life in NMRI mouse at 3 mg/kg, iv administered as bolus dose by UPLC-MS/MS analysis; assay type: ADME, organism-based; details: in vivo
Procedure, shortened: (§3)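 Intravenous bolus solution, 3 mg free base/kg (5 mL/kg; 10% DMSO, 90% saline), given to female NMRI mice (n=3). Compound level in blood determined by UPLC-MS/MS. PK parameters derived from the blood concentration-time curve.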

[13] = biological target: Voltage-gated inwardly rectifying potassium channel KCNH2 (Homo sapiens, UniProt Q12809); assay: Inhibition of human ERG by IonWorks patch-clamp electrophysiology method
Voltage-gated inwardly rectifying potassium channel KCNH2, sequence (Q12809 whole entry): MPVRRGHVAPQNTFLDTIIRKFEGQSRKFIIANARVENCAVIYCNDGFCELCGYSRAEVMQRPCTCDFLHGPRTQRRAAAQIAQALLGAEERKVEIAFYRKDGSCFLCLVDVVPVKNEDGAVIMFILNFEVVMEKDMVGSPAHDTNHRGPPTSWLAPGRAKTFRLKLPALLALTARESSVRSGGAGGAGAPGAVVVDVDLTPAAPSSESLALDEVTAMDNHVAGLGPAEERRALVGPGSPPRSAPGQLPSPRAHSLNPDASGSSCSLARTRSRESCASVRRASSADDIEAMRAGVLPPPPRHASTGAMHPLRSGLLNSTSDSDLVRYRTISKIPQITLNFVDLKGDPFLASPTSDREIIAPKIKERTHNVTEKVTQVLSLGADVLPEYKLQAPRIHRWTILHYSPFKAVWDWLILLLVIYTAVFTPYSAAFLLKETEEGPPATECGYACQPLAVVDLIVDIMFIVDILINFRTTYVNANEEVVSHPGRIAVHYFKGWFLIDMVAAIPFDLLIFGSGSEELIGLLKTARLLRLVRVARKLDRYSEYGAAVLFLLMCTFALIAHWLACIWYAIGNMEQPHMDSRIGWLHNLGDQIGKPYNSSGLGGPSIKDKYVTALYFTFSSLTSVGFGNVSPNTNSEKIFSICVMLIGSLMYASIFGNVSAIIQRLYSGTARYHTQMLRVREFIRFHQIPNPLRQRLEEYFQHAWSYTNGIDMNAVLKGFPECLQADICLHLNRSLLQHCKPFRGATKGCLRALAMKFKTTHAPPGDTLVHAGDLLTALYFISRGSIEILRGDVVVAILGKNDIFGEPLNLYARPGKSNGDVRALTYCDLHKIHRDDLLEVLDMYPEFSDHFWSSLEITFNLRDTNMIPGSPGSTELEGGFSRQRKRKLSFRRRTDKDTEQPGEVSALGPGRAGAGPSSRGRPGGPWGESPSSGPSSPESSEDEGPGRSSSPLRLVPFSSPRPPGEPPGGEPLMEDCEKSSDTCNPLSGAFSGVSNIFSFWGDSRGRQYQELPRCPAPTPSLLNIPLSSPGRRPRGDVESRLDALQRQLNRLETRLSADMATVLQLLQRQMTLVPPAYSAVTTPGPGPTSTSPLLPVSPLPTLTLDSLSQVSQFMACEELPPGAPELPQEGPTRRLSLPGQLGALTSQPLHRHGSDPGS
Procedure, shortened: (§4)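 hERG K⁺ channel inhibition measured by IonWorks patch-clamp electrophysiology. Eight-point concentration-response curves made from 3-fold serial dilutions down from the maximum final assay concentration. Each curve generated on 2 occasions.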

[14] = system: Plasmodium berghei; assay: Antiplasmodial activity against Plasmodium berghei ANKA infected in NMRI mouse assessed as reduction in parasitemia at 1 mg/kg, po QD for 4 days; assay type: functional; set-up: scale not given: the % may be the effect or the level left; details: time 4 day; procedure, shortened: as §1
[15] = Oral bioavailability in NMRI mouse at 10 mg/kg administered via gavage by UPLC-MS/MS analysis; assay type: ADME, organism-based; details: in vivo
Procedure, shortened: (§5)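 Female NMRI mice (n=3) dosed by oral gavage as a solution at 10 mg free base/kg (10 mL/kg; vehicle 5 or 10% DMSO, 40% PEG400). Blood levels measured by UPLC-MS/MS. Parameters derived from the blood concentration-time curve.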

[16] = Cmax in NMRI mouse at 10 mg/kg, po administered as gavage by UPLC-MS/MS analysis; assay type: ADME, organism-based; set-up: route oral, dose 10 mg/kg; details: in vivo; procedure, shortened: as §5
[17] = system: Plasmodium berghei; assay: Antiplasmodial activity against Plasmodium berghei ANKA infected in NMRI mouse assessed as survival days at 30 mg/kg, po QD for 4 days; assay type: functional; details: time 4 day
[18] = Intrinsic clearance in human liver microsomes at 0.5 uM in presence of NADPH incubated upto 30 mins by UPLC-MS/MS analysis; assay type: ADME, Microsome; details: 0.5 h; procedure, shortened: as §2
[19] = system: Plasmodium falciparum; assay: Antiplasmodial activity against late stage (IV/V) Plasmodium falciparum NF54 gametocytes transfected with GFP-LUC assessed as growth inhibition incubated for 72 hrs by mitotracker Red-CMXROS dye based fluorescence microscopic analysis; assay type: functional, organism-based; details: NF54, 72 h
Procedure, shortened: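 NF54 pfs16-LUC-GFP stage IV–V gametocytes (10% parasitaemia, 0.1% haematocrit) exposed to compound in 0.4% DMSO, three concentrations per log, for 72 h at 37°C under 5% CO2/5% O2/90% N2. MitoTracker Red CM-H2Xros then added for 16 h and viable gametocytes counted by imaging.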

[20] = system: Plasmodium berghei; assay: Antiplasmodial activity against Plasmodium berghei ANKA infected in NMRI mouse assessed as survival days at 1 mg/kg, po QD for 4 days; assay type: functional; details: time 4 day
[21] = system: Plasmodium berghei; assay: Antiplasmodial activity against Plasmodium berghei ookinete form assessed as growth inhibition incubated for 22 hrs by GFP-based fluorescence microscopic analysis; assay type: functional, organism-based
[22] = Volume of distribution at steady state in NMRI mouse at 3 mg/kg, iv administered as bolus dose by UPLC-MS/MS analysis; assay type: ADME, organism-based; details: in vivo, read-out: Vdss; procedure, shortened: as §3
[23] = Clearance in NMRI mouse blood at 3 mg/kg, iv administered as bolus dose by UPLC-MS/MS analysis; assay type: ADME, organism-based; procedure, shortened: as §3
[24] = system: Plasmodium yoelii; assay: Antiplasmodial activity against Plasmodium yoelli liver stage forms; assay type: functional, organism-based
[25] = Tmax in NMRI mouse at 10 mg/kg, po administered as gavage by UPLC-MS/MS analysis; assay type: ADME, organism-based; details: in vivo; procedure, shortened: as §5
[26] = AUC in NMRI mouse at 10 mg/kg, po administered as gavage by UPLC-MS/MS analysis; assay type: ADME, organism-based; set-up: dose 10 mg/kg; details: in vivo; procedure, shortened: as §5
[27] = system: Plasmodium berghei; assay: Antiplasmodial activity against GFP-transfected Plasmodium berghei ANKA infected in NMRI mouse assessed as reduction in parasitemia by measuring effective dose administered once daily oral dose for 4 days; assay type: functional; details: 96 h, time 4 day; procedure, shortened: as §1
[28] = biological target: hERG (KCNH2) (Homo sapiens, UniProt Q12809); assay: Inhibition of human ERG at 11 uM by IonWorks patch-clamp electrophysiology method relative to control; procedure, shortened: as §4
hERG (KCNH2), sequence (Q12809 whole entry): as above

[29] = Intrinsic clearance in Sprague-Dawley rat liver microsomes at 0.5 uM in presence of NADPH incubated upto 30 mins by UPLC-MS/MS analysis; assay type: ADME, Microsome; details: 0.5 h; procedure, shortened: as §2
[30] = Protein binding in CD1 mouse plasma measured after 5 hr by UPLC-MS/MS analysis based equilibrium dialysis method; assay type: ADME, cell-free; details: mouse, 5 h
Procedure, shortened: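 Equilibrium dialysis of female CD1 mouse plasma spiked at 10 μg/mL (12-14 kDa membrane) against isotonic buffer for 5 h at ~37°C with shaking. Unbound fraction taken as the buffer/plasma peak-area ratio by UPLC-MS/MS. n=6 replicates, run in triplicate.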

[31] = Toxicity in NMRI mouse assessed as maximum tolerated dose administered twice a day for 4 days; details: in vivo, time 4 day

Row | Structure (SMILES) | EC50 [1] [µM] | EC50 [2] [µM] | Survival [3] [days] | Activity [4] [%] | Papp at 5 h, 10 µM [5] [nm/s] | Survival [6] [days] | solubility kinetic [7] [µM] | CLH [8] [mL/min/g] | Activity [9] [%] | EC50 [10] [µM] | Activity [11] [%] | half-life [12] [h] | IC50 [13] [µM] | bioavailability [15] [%] | Cmax [16] [µg/mL] | Survival [17] [days] | CLH [18] [mL/min/g] | EC50 [19] [µM] | EC50 [21] [µM] | Vd [22] [L/kg] | other results
1 | O=C(NCCN1CCC1)c1cc(-c2ccc(CN3CCOCC3)cc2)nc2ccc(F)cc12 | 41 | 0.004 | 9.3 | 99.2 | 75 | 20.3 | 71 (≈ 31.8 µg/mL) | 0.5 | 99.1 | – | – | – | – | – | – | – | – | – | – | – | –
2 | O=C(NCCN1CCCC1)c1cc(NCCCCN2CCOCC2)nc2ccc(Cl)cc12 | – | 0.004 | 9 | 96 | 2 | 15 | 217 (≈ 99.8 µg/mL) | 2 | 99.7 | 13 | 99.8 | 12.5 | > 11 | 16 | 0.579 | 22 | < 1 | 0.104 | 0.005 | 3.5 | Activity [14]: 48%; Survival [20]: 6 days; clearance [23]: 0.24 L/h/kg; EC50 [24]: 0.018 µM; Tmax [25]: 2 h; AUC [26]: 2.94 µg·h/mL; ED90 [27]: 2.6 mg/kg
3 | CN(CCN1CCCC1)C(=O)c1cc(-c2ccc(CN3CCOCC3)cc2)nc2ccc(F)cc12 | > 50 | 0.087 | – | – | 137 | – | > 210 | < 0.5 | – | – | – | – | – | – | – | – | – | – | – | – | –
4 | O=C(NCCN1CCCC1)c1cc(NCCCN2CCOCC2)nc2ccc(F)cc12 | – | 0.07 | – | – | 2.3 | – | 230 (≈ 98.8 µg/mL) | 0.8 | – | 41 | 93 | 3.2 | > 11 | 15 | 0.315 | 7 | < 0.5 | – | – | 3 | inhibition at 11 µM [28]: 16%; clearance [23]: 0.84 L/h/kg; CLH [29]: < 0.5 mL/min/g; PPB [30]: 59%; Tmax [25]: 2 h; MTD at 96 h [31]: 300 mg/kg; AUC [26]: 1.55 µg·h/mL
5 | O=C(NCCNC1CC1)c1cc(-c2ccc(CN3CCOCC3)cc2)nc2ccc(F)cc12 | > 50 | 0.002 | – | – | 49 | – | – | 2 | – | – | – | – | – | – | – | – | – | – | – | – | –
6 | O=C(NCCN1CCCC1)c1cc(-c2ccc(S(=O)(=O)N3CCOCC3)cc2)nc2ccc(F)cc12 | – | 0.004 | – | – | 29 | – | 109 (≈ 55.9 µg/mL) | 1.9 | – | 21 | – | – | 11 | – | – | – | – | 0.152 | 0.015 | – | PPB [30]: 75%
